Source: ChEMBL document CHEMBL4371043, “Dynamic Generation of G-Quadruplex DNA Ligands by Target-Guided Combinatorial Chemistry on a Magnetic Nanoplatform” (J Med Chem, 2019)
Active and inactive are the calls of the source. No cut-off for these calls is given here.

What was measured:
dsDNA [1] = experiment: Binding affinity to 6-FAM/TAMRA labeled double stranded DNA (unknown origin) in potassium cacodylate buffer assessed as change in melting temperature at 1 uM at pH 7.4 by FRET-Based DNA melting assay; type: nucleic-acid assay
Summary of the method: (§1)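 FRET melting: FAM/TAMRA dual-labelled oligos (G4: TG4AG3TG4AG3TG4A2G2; duplex: CA5T5GCA5T5G) annealed at 400 nM in 60 mM potassium cacodylate pH 7.4 (95 °C 5 min, cool 0.1 °C/min). Melting run on 200 nM oligo ± 1 μM ligand; excitation 480 nm, emission 530 nm, 37–95 °C, 30 reads per °C. ΔTm versus ligand-free DNA.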

Quadruplex DNA [2] = experiment: Binding affinity to 6-FAM/TAMRA labeled cMYC G-quadruplex DNA (unknown origin) in potassium cacodylate buffer assessed as change in melting temperature at 1 uM at pH 7.4 by FRET-Based DNA melting assay; type: nucleic-acid assay; summary of the method: as §1
Quadruplex DNA [3] = experiment: Displacement thiazole orange from cMYC G-quadruplex DNA (unknown origin) in tris-KCL buffer after 30 mins by FID assay; type: nucleic-acid assay
Summary of the method: (§2)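 Thiazole orange displacement: pre-folded G4 or duplex DNA (0.25 μM) with TO (0.50 μM) in 100 mM Tris–KCl pH 7.4, 30 min rt; compound added stepwise, 3 min equilibration each, spectra excited at 501 nm. Percent TO displaced = 100 − (FA×100/FA0) from emission area; DC50 read from displacement-versus-concentration plot.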

Quadruplex DNA [4] = experiment: Binding affinity to cMYC G-quadruplex DNA G to A mutant promoter sequence (unknown origin) transfected in human Hela cells assessed as reduction in c-MYC promoter-linked expression at 1.5 uM incubated for 36 hrs by dual-luciferase reporter gene assay relative to control; type: cell-based; conditions: in the assay text read “wild-type promoter sequence” for “G to A mutant promoter sequence”
Summary of the method: (§3)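 Dual luciferase in HeLa: 0.2 μg c-MYC Del4 firefly reporter (wild-type or G-to-A mutant G-rich region) co-transfected with 30 ng pRL-TK Renilla control, Lipofectamine 2000, serum-free DMEM; after 8 h switched to complete medium with ligand at 1 or 1.5 μM. Lysed at 36 h; firefly activity normalised to Renilla.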

[5] = Cytotoxicity against human NKE cells assessed as reduction in cell viability after 24 hrs by XTT assay; type: cell-based
Summary of the method: (§4)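 XTT viability: HeLa (DMEM), A549 (Ham's F12K) or NKE (glutamine-supplemented RPMI 1640), all with 10% FBS, 37 °C, 5% CO2; 10^4–10^5 cells/well exposed to 0–50 μM compound for 24 h, in triplicate. XTT/PMS added 2 h at 37 °C; absorbance 450 nm; viability as percent of untreated control.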

dsDNA [6] = experiment: Displacement thiazole orange from double stranded DNA (unknown origin) in tris-KCL buffer after 30 mins by FID assay; type: nucleic-acid assay; summary of the method: as §2
A549 = experiment: Cytotoxicity against human A549 cells assessed as reduction in cell viability after 24 hrs by XTT assay; type: functional, cell-based; conditions: A549, 24 h; summary of the method: as §4
dsDNA [7] = experiment: Binding affinity to double stranded DNA (unknown origin) in tris-KCL buffer by fluorimetric titration assay; type: nucleic-acid assay
Summary of the method: (§5)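 Fluorimetric titration: unlabelled pre-folded G4 (TG4AG3TG4AG3TG4A2G2) or duplex (CA5T5GCA5T5G) DNA added stepwise to 0.25 μM ligand in filtered, degassed 100 mM Tris·KCl pH 7.4; 25 °C, 1 cm quartz cuvette, excitation 300 nm. Apparent Kd from fitting emission intensity against [DNA] to a one-site Hill equation.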

HeLa [8] = experiment: Cytotoxicity against human HeLa cells assessed as reduction in cell viability after 24 hrs by XTT assay; type: functional, cell-based; summary of the method: as §4
Quadruplex DNA [9] = experiment: Binding affinity to cMYC G-quadruplex DNA (unknown origin) in tris-KCL buffer by fluorimetric titration assay; type: nucleic-acid assay; summary of the method: as §5
Quadruplex DNA [10] = experiment: Binding affinity to cMYC G-quadruplex DNA in human HeLa cells assessed as reduction in cMYC protein expression at 1 uM after 24 hrs by Western blot analysis relative to control; type: cell-based
Summary of the method: (§6)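 Western blot, HeLa: 24 h ligand exposure at 1.0, 1.5 or 2.0 μM; lysis in 20 mM Tris/100 mM NaCl/1 mM EDTA/0.5% Triton X-100, protein by Folin-Lowry; 70 μg on 12% SDS-PAGE, nitrocellulose, 4% BSA block; rabbit anti-c-MYC and mouse anti-GAPDH overnight at 4 °C, HRP secondaries 2 h; bands quantified densitometrically.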

Quadruplex DNA [11] = experiment: Binding affinity to cMYC G-quadruplex DNA in human HeLa cells assessed as reduction in cMYC protein expression at 2 uM after 24 hrs by Western blot analysis relative to control; type: cell-based; summary of the method: as §6
Quadruplex DNA [12] = experiment: Binding affinity to cMYC G-quadruplex DNA G to A mutant promoter sequence (unknown origin) transfected in human Hela cells assessed as reduction in c-MYC promoter-linked expression at 1 to 1.5 uM incubated for 36 hrs by dual-luciferase reporter gene assay relative to control; type: cell-based; summary of the method: as §3
Quadruplex DNA [13] = experiment: Binding affinity to cMYC G-quadruplex DNA (unknown origin) assessed as increase in emission intensity at 0.25 uM in presence of increasing concentration of DNA by fluorimetric titration relative to control; type: nucleic-acid assay; summary of the method: as §5
Quadruplex DNA [14] = experiment: Binding affinity to wild type cMYC G-quadruplex DNA promoter sequence (unknown origin) transfected in human Hela cells assessed as reduction in c-MYC promoter-linked expression at 1.5 uM incubated for 36 hrs by dual-luciferase reporter gene assay relative to control; type: cell-based; summary of the method: as §3
Quadruplex DNA [15] = experiment: Binding affinity to cMYC G-quadruplex DNA (unknown origin) assessed as induction of red shift at 0.25 uM in presence of increasing concentration of DNA by fluorimetric titration relative to control; type: nucleic-acid assay; summary of the method: as §5
Quadruplex DNA [16] = experiment: Binding affinity to 6-FAM/TAMRA labeled cMYC G-quadruplex DNA (unknown origin) in potassium cacodylate buffer assessed as change in melting temperature at 1 uM at pH 7.4 in presence of 1 to 200 equiv calf thymus DNA by FRET-Based DNA melting assay; type: nucleic-acid assay
Summary of the method: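 Competition FRET melting: 0.2 μM FAM/TAMRA-labelled c-MYC G4 oligo with 1 μM ligand plus unlabelled calf-thymus duplex DNA at 1–200 equivalents of G4; ΔTm followed (excitation 480 nm, emission 530 nm, 37–95 °C ramp).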

dsDNA [17] = experiment: Binding affinity to double stranded DNA (unknown origin) assessed as increase in emission intensity at 0.25 uM by fluorimetric titration relative to control; type: nucleic-acid assay; summary of the method: as §5
Quadruplex DNA [18] = experiment: Binding affinity to cMYC G-quadruplex DNA in human HeLa cells assessed as induction of DNA damage by measuring increase in gammaH2AX foci at 1 to 2 uM measured after overnight incubation by alexafluor-647-based flow cytometry; type: cell-based
Summary of the method: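 γH2AX flow cytometry: HeLa treated overnight with 1 or 2 μM ligand, trypsinised, fixed in 1% paraformaldehyde 30 min rt, permeabilised with 0.03% saponin 20 min, then stained 3 h with Alexa Fluor 647 anti-γH2AX (1:100 in PBS + 0.1% FBS).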

HeLa [19] = experiment: Effect on GAPDH protein expression in human HeLa cells at 1 to 2 uM after 24 hrs by Western blot analysis relative to control; type: ADME, cell-based; summary of the method: as §6
Quadruplex DNA [20] = experiment: Binding affinity to cMYC G-quadruplex DNA in human HeLa cells assessed as reduction in cMYC protein expression at 1.5 uM after 24 hrs by Western blot analysis relative to control; type: cell-based; summary of the method: as §6
Quadruplex DNA [21] = experiment: Effect on native parallel topology of cMYC G-quadruplex DNA (unknown origin) assessed as formation of negative band at 240 nm up to 10 equiv concentration by CD spectroscopy; type: nucleic-acid assay
Quadruplex DNA [22] = experiment: Binding affinity to cMYC G-quadruplex DNA in human HeLa cells assessed as reduction in cMYC protein expression after 24 hrs by Western blot analysis; type: cell-based; summary of the method: as §6
Quadruplex DNA [23] = experiment: Binding affinity to wild type cMYC G-quadruplex DNA promoter sequence (unknown origin) transfected in human Hela cells assessed as reduction in c-MYC promoter-linked expression at 1 uM incubated for 36 hrs by dual-luciferase reporter gene assay relative to control; type: cell-based; summary of the method: as §3
Quadruplex DNA [24] = experiment: Effect on native parallel topology of cMYC G-quadruplex DNA (unknown origin) assessed as formation of positive band at 260 nm up to 10 equiv concentration by CD spectroscopy; type: nucleic-acid assay
[25] = Drug level in human HeLa cell nucleus at 0.5 uM measured after overnight incubation by NucRed647-staining based confocal microscopy; type: ADME, subcellular
Summary of the method: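 Confocal: HeLa on coverslips treated overnight with 0.5 μM ligand, fixed 12 min in 1:1 acetone/methanol at −20 °C, nuclei stained with NucRed 647 Live 10 min in the dark; ligand localisation imaged by confocal laser scanning.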

Quadruplex DNA [26] = experiment: Binding affinity to cMYC G-quadruplex DNA (unknown origin) assessed as reduction in fluorescence intensity at 0.25 uM by fluorimetric titration relative to control; type: nucleic-acid assay; summary of the method: as §5
dsDNA [27] = experiment: Binding affinity to double stranded DNA (unknown origin) assessed as reduction in fluorescence intensity at 0.25 uM by fluorimetric titration relative to control; type: nucleic-acid assay; summary of the method: as §5

SMILES	ΔTm (dsDNA [1]) [°C]	ΔTm (Quadruplex DNA [2]) [°C]	DC50 (Quadruplex DNA [3]) [µM]	IC50 [5] [µM]	DC50 (dsDNA [6]) [µM]	IC50 (A549) [µM]	IC50 (HeLa [8]) [µM]	Kd (Quadruplex DNA [9]) [µM]	also measured
COc1ccc(-c2ccc3c(c2)c2cc(CNc4ccc([N+](=O)[O-])cc4)ccc2n3CCCN(C)C)cc1	2.4	3.4							
COc1ccc(-c2ccc3c(c2)c2cc(CNCCCN(C)C)ccc2n3CCCN(C)C)cc1	7.2	5.3							
COc1ccc(-c2ccc3c(c2)c2cc(CNc4ccc(O)cc4)ccc2n3CCCN(C)C)cc1	1.9	0.7							
COc1ccc(-c2ccc3c(c2)c2cc(CNC4CC4)ccc2n3CCCN(C)C)cc1	1.1	3.5							
COc1ccc(-c2ccc3c(c2)c2cc(CNc4ccc(C#CCN(C)C)cc4)ccc2n3CCCN(C)C)cc1	3.79	5							
CCCCNCc1ccc2c(c1)c1cc(-c3ccc(OC)cc3)ccc1n2CCCN(C)C	9.5	13.6	8.01	> 50	> 30	4.3	2	5.72	inhibition (Quadruplex DNA [4]): 14%; Kd (dsDNA [7]): 6.63 µM
COc1ccc(-c2ccc3c(c2)c2cc(CNc4ccc(OCCCN(C)C)cc4)ccc2n3CCCN(C)C)cc1	0.58	23.4	2.25	> 50	> 30	6.4	2.5	1.08	inhibition (Quadruplex DNA [10]): 27%; inhibition (Quadruplex DNA [11]): 65%; Activity (Quadruplex DNA [12]): inactive; fold change (FC) (Quadruplex DNA [13]): 4.4; inhibition (Quadruplex DNA [14]): 45%; Activity (Quadruplex DNA [15]): Active; Activity (Quadruplex DNA [16]): Active; Activity (dsDNA [17]): inactive; Activity (Quadruplex DNA [18]): Active; Activity (HeLa [19]): Non-Toxic; inhibition (Quadruplex DNA [20]): 57%; Activity (Quadruplex DNA [21]): inactive; inhibition (Quadruplex DNA [22]): Dose-dependent effect; inhibition (Quadruplex DNA [23]): 31%; Activity (Quadruplex DNA [24]): inactive; Drug uptake [25]: Active
COc1ccc(-c2ccc3c(c2)c2cc(CNc4ccc(Br)cc4C)ccc2n3CCCN(C)C)cc1	0.44	3.3							
C#CCNCc1ccc2c(c1)c1cc(-c3ccc(OC)cc3)ccc1n2CCCN(C)C	8.5	11.8	> 25	> 50	> 30	> 25	11.5	7.17	Activity (Quadruplex DNA [12]): inactive; fold change (FC) (Quadruplex DNA [26]): 1.5; fold change (FC) (dsDNA [27]): 1.5; Kd (dsDNA [7]): 7.03 µM
COc1ccc(-c2ccc3c(c2)c2cc(CNc4nccs4)ccc2n3CCCN(C)C)cc1	1.15	3.2							
